Each structure is given as a SMILES string.

The data set can be described thus: Toxicity liver stage against HepG2, at 10uM. It counts as cell-based. Also on record: test concentration 10 uM, cell line HepG2-A16-CD81EGFP. As to conditions: human, HepG2-A16-CD81EGFP cells; read-out: INHIBITION
Summed up: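 Uninfected HepG2-A16-CD81EGFP cells, 3 × 10^3 per well, 1536-well, plated on prespotted compound at 10 μM final, parasite-free screening media added to match infected plates; puromycin 10 μM positive, DMSO 0.5% negative; run in parallel with 48 h PbLuc assay at 37 °C, 5% CO2; viability by CellTiter-Glo luminescence, normalized to controls.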
As to `O=C(N1CCOCC1)n1cnc2ccccc21`, the cytotoxicity at 10 µM was -3.11%.
With `Cc1ccc(Cl)cc1N1CCN(CC(=O)NC(C)c2ccco2)CC1` (stereo unspecified) the figure was 5.89%; with `COc1ccc(CN2C[C@@H]3OCC(=O)N(Cc4nccn4C)[C@@H]3C2)cc1`, 4.24%; with `CC(C)NC(=O)COc1cccc(-c2nc(C(C)C)no2)c1`, -5.77%.
With `CCC(=O)NC(c1cccnc1)c1cc(C)ccc1C` (stereo unspecified) the figure was -2.8%; with `CC(C)[C@H](NC(=O)Cn1nc2c(cc1=O)CCCC2)C(=O)O`, 1.85%; with `COC(=O)CC1CCN(C(=O)c2ccc(-n3nnnc3C)cc2)CC1`, -6.72%.
With `O=C(NCCN1CCCCC1)c1nc(-c2ccc3cc[nH]c3c2)no1`, the cytotoxicity at 10 µM was -8.54%.
As for `Cn1cc(I)c(C(=O)NCCCn2cc(Br)cn2)n1`, the cytotoxicity at 10 µM was 6.54%.
As for `CCn1nccc1CNC(=O)NC1CCCCC1`, the cytotoxicity at 10 µM is -27.5%.
`O=C(C1CC1)N1C[C@H]2CCCN(S(=O)(=O)c3cccc(F)c3)[C@H]2C1`: the cytotoxicity at 10 µM amounted to 5.11%.
Under `CNc1cccc(CC2COCCN(C(=O)c3cnn(C)c3)C2)n1` (stereo unspecified) stands 2.64%; under `CC(C)N1CCC(Cn2cc(C(N)=O)cn2)CC1`, 6.39%; under `CC(=O)N1CCn2c(nnc2C2CCCCN2Cc2ccccc2Cl)C1` (stereo unspecified), 10.6%.
On to `O=C1CO[C@H]2CN(Cc3cccc4[nH]ccc34)C[C@@H]2N1C1CCOCC1`, for which the cytotoxicity at 10 µM is -17.3%.
With `Nc1nccnc1C1CN(C(=O)c2cnc(C3CC3)nc2)CCO1` (stereo unspecified), the cytotoxicity at 10 µM is -27%.
Under `CC(=O)N1CCCC(c2ncncc2-c2ccncc2)C1` (stereo unspecified) stands -15.3%; under `CN1CCCCC1c1ncc2c(n1)CCN(CCCc1ccccc1)C2` (stereo unspecified), -30.5%.
Consider `c1cc(CN2CCCC(c3nnc(-c4cnccn4)o3)C2)ccn1` (stereo unspecified), for which the cytotoxicity at 10 µM was -9.14%.
With `Cc1nc(CCC(=O)NC2CCC2)cc(C2CCCNC2)n1` (stereo unspecified), the cytotoxicity at 10 µM is 1.09%.
Under `O[C@@H]1CN(Cc2cccnc2)C[C@H]1Oc1ccccc1` stands -23.2%; under `CN(C)Cc1ccnc(NS(=O)(=O)Cc2cccc(F)c2)c1`, 1.76%; under `Cc1noc(C)c1CN(C)C(=O)C1CCN(S(N)(=O)=O)CC1`, 7.47%.
For `CC(C)(C)n1ncc(C(=O)NCCCC(N)=O)c1C(F)(F)F`, the cytotoxicity at 10 µM was determined as 8.85%.
With `CSc1c[nH]nc1NS(=O)(=O)c1cc(F)ccc1C` the figure was 6.98%; with `CC1CCN(c2ccc(C(=O)N3CCCC3c3ccc[nH]3)cn2)CC1` (stereo unspecified), 2.84%; with `COC(=O)c1ccc(N(C(=O)c2cscn2)C(C)C)c(C)c1`, 1.7%.
Turning to `Cc1cc2n(n1)CC(CNCc1cc(C)on1)CN2` (stereo unspecified), the cytotoxicity at 10 µM was -7.93%.
Take `Cc1cc(C)n(CC2CCN(CC(O)COc3ccccc3)CC2)n1` (stereo unspecified): the cytotoxicity at 10 µM was -5.58%.
For the compound `CC1COCCN1C(=O)Cc1cc(Cl)c2c(c1)OCCO2` (stereo unspecified), the cytotoxicity at 10 µM is -4.29%.
Under `Cc1c(COc2ccccc2)cccc1NC(=O)N1CC[C@H](O)C1` stands 13.7%; under `Fc1ccc(CNCCn2cccn2)cc1F`, -8.01%; under `COc1cc(C(C)NCc2cscn2)ccc1SC(F)F` (stereo unspecified), 0.762%.
Turning to `Cc1cc(NC(=O)c2nc(N3CCCC3)ncc2Cl)ccc1Br`, the cytotoxicity at 10 µM was -7.2%.
As to `O=C(c1cc2c([nH]c1=O)CCC2)N1CCCC1c1ccccn1` (stereo unspecified), the cytotoxicity at 10 µM was -3.18%.
In the case of `CC(C)OCCSc1nnnn1C1CCOCC1`, the cytotoxicity at 10 µM is -0.494%.
In the case of `CC(c1ccc(C(F)(F)F)cc1)N1CCN(CCS(C)(=O)=O)CC1` (stereo unspecified), the cytotoxicity at 10 µM was 3.25%.
Under `CCSc1cc(C(=O)NCCNC(=O)Cc2ccccc2)ccn1` stands -6.41%.
As for `Cc1cc(NC2CCc3ncnn3C2)n2nc(C(F)(F)F)nc2n1` (stereo unspecified), the cytotoxicity at 10 µM came to 2.93%.
Consider `COc1cc(CNCCNC(=O)c2ccc(O)cc2)ccc1SC`, for which the cytotoxicity at 10 µM was determined as 9.72%.
Under `CCn1cc(S(=O)(=O)NC(CO)Cc2ccccc2)cn1` (stereo unspecified) stands 6.07%.
`CCc1nc(CNC2CCCCNC2=O)cs1` (stereo unspecified): the cytotoxicity at 10 µM is 8.74%.
On to `N#Cc1ccc(N2CCN(c3cnccn3)CC2)c(C(F)(F)F)c1`, for which the cytotoxicity at 10 µM was 46.6%.
For the compound `NS(=O)(=O)c1cnn(CCC(=O)N(C2CCCCC2)C2CC2)c1`, the cytotoxicity at 10 µM was -0.157%.
Consider `CCC1C(=O)NCCN1c1ccnc(C(C)(C)C)n1` (stereo unspecified), for which the cytotoxicity at 10 µM is -8.37%.
For `CCC1C(=O)NCCN1c1cc(C)ncn1` (stereo unspecified), the cytotoxicity at 10 µM was found to be 3.41%.
As for `CCS(=O)(=O)NC(CCSC)C(=O)Nc1cccc(C)c1C` (stereo unspecified), the cytotoxicity at 10 µM is -2.51%.
For the compound `Cc1cccc(C)c1CCNC(=O)N1CCCC2(C1)OCCO2`, the cytotoxicity at 10 µM was -3.47%.
For `O=C(CN1CCCCC1Cn1cccn1)NC1CCN(C2CC2)CC1` (stereo unspecified), the cytotoxicity at 10 µM was -4.43%.
With `Cn1cccc1CNC(=O)N(CCO)C1CCCc2ccccc21` (stereo unspecified), the cytotoxicity at 10 µM is -7.45%.
With `CC(=O)NC(C)c1ccc(OCC2CC2)c(F)c1` (stereo unspecified) the figure was -7.81%.
With `Cc1csc(CNC(=O)Nc2cc(C(F)(F)F)c[nH]c2=O)n1`, the cytotoxicity at 10 µM is -13.7%.
In the case of `COC(=O)CS(=O)(=O)CCC(=O)N1CCCC1c1ccsc1` (stereo unspecified), the cytotoxicity at 10 µM was -16.5%.
Turning to `CC(C)(C)NC(=O)CN1CCCC(c2ccc(C(=O)O)cc2)C1` (stereo unspecified), the cytotoxicity at 10 µM is -6.17%.
Under `Cc1cnn(C2(C(=O)O)CCN(c3ccnc4cc(Cl)ccc34)CC2)c1` stands -6.07%; under `CSc1ccc(CN(CCO)C(=O)CCc2ccc(O)cc2)cc1`, -0.711%; under `Cc1ccsc1CN(C)c1cc(N2CCOCC2)ncn1`, -0.33%.
With `COc1ccc(CCn2ccnc2-c2cc3n(n2)CCCNC3)cc1`, the cytotoxicity at 10 µM came to 8.07%.
As for `O=C1CC(C(=O)O)C2(CCN(C(=O)Nc3ccccc3Cl)CC2)N1` (stereo unspecified), the cytotoxicity at 10 µM was determined as 2.14%.
With `Cc1cc(C[C@@H]2COC[C@@H]2NC(=O)CNC(=O)N(C)C)on1` the figure was 2.57%; with `COCc1ncc(CN2CCC(Oc3ccccc3C)CC2)cn1`, 1.09%; with `CC[C@H]1COCCN1C(=O)c1cnc(-c2ccccc2)nc1C`, 2.84%.
Consider `CC(C)c1cc(C(=O)N2CCN(CC3CC3)[C@@H]3CS(=O)(=O)C[C@@H]32)no1`, for which the cytotoxicity at 10 µM is -2.19%.
As for `O=C1CCCc2occ(C(=O)N3CCCC(O)(CO)C3)c21` (stereo unspecified), the cytotoxicity at 10 µM was -10.1%.
For `Cc1ncc(C(=O)N2CCC(N3C[C@@H](C)O[C@@H](C)C3)CC2)c(=O)[nH]1`, the cytotoxicity at 10 µM was 3.42%.
Take `Cn1nc(CO)c2c1CCN(c1ncnc3c1CCNCC3)C2`: the cytotoxicity at 10 µM turned out to be 0.549%.
Take `CC(C)SCC(=O)N1Cc2cnc(-c3ccccc3)nc2C1`: the cytotoxicity at 10 µM came out at 1.2%.
On to `CN(CCc1ccccn1)C(=O)CCC1CCCN(c2ccncc2)C1` (stereo unspecified), for which the cytotoxicity at 10 µM was -3.48%.
As to `CO[C@H]1CN(C(C)C)C[C@@H]1NC(=O)c1cc(-c2ccccc2F)n[nH]1`, the cytotoxicity at 10 µM was -6.01%.
With `c1cc2c(cc1-n1nc(C3CC3)nc1-c1csnn1)OCCO2`, the cytotoxicity at 10 µM amounted to 9.46%.
For the compound `Cc1nc(C(C)C)ncc1C(=O)N1CCCC(N2CCCC2)C1` (stereo unspecified), the cytotoxicity at 10 µM was -20.1%.
As for `CC1CCN(CCCNS(=O)(=O)Cc2ccccc2F)CC1`, the cytotoxicity at 10 µM is -8.79%.
With `CCCS(=O)(=O)N1CCN(c2cc(-n3cnc(C)c3C)ncn2)CC1` the figure was 5.54%; with `CN(C)C(=O)N1CCN(C(=O)CCc2ccccc2)[C@H]2CS(=O)(=O)C[C@H]21`, -17.1%; with `CC(C)c1cc(N2CCN(c3ccc(O)cc3)CC2)n2nccc2n1`, -5.76%.
`CCn1nc(CC(C)C)cc1C(=O)N1CC[C@@H](O)C1`: the cytotoxicity at 10 µM was determined as 16.5%.
Turning to `Cc1cc2cc(C(=O)N3CC[C@H](O)[C@]4(CCCO4)C3)ccc2o1`, the cytotoxicity at 10 µM came to 1.01%.
For `Cc1cccnc1C(=O)N1CCCCC1c1[nH]ncc1S(C)(=O)=O` (stereo unspecified), the cytotoxicity at 10 µM was 5.92%.
Take `Cn1ccc(CN2CCC(CC(=O)NC3CCCC3)CC2)cc1=O`: the cytotoxicity at 10 µM is -16.8%.
With `c1ccc(COc2ccccc2CNC2CCc3ncnn3C2)cc1` (stereo unspecified) the figure was -10.2%.
Turning to `Cc1cc(CN(C)C(=O)NC2CCN(c3ncccn3)CC2)no1`, the cytotoxicity at 10 µM is -12.8%.
Take `COc1ccc(CNCc2ccnc(N3CCOCC3)c2)cc1OC`: the cytotoxicity at 10 µM is 1.64%.
For `CN1CCOC(CNC(=O)CCCOCCc2ccccc2)C1` (stereo unspecified), the cytotoxicity at 10 µM was -3.56%.
Under `CC(C)c1noc(CCCC(=O)N2CCC(Cc3cccnc3)CC2)n1` stands -5.43%; under `Cc1cc(CN(C)C(=O)NCc2cccc(N3CCCC3=O)c2)no1`, -12.4%; under `COCCOc1ccc(NC(=O)C2CCCN(C(N)=O)C2)cn1` (stereo unspecified), -8.9%.
Under `Cc1cccc(-c2nc(CN(Cc3cccs3)CC3CCCO3)no2)c1` (stereo unspecified) stands -3.01%; under `CCN(Cc1nc2c(cnn2C)c(=O)[nH]1)c1cccc(Cl)c1`, 1.18%; under `Cc1nc(CN(C)C2CCN(Cc3ccc4c(c3)OCCO4)C2)no1` (stereo unspecified), -4.79%.
On to `Fc1ccc(-c2cnc(C3CCCN3)cn2)cc1` (stereo unspecified), for which the cytotoxicity at 10 µM was -2.79%.
With `CN(C)[C@@H]1CCN(c2ncccn2)[C@H]1Cc1ccncc1` the figure was -17.9%.
Take `O=C1COC2(CCN(Cc3cccs3)CC2)CN1c1ccccc1`: the cytotoxicity at 10 µM is -4.63%.
`CN(C)CCn1c([C@@H]2CCCO2)cc2cccnc21`: the cytotoxicity at 10 µM was -25.4%.
With `Cc1noc(C)c1CN1CC[C@@H]2O[C@@H](COCC(C)C)CC[C@@H]21` the figure was -0.125%; with `Cc1nc[nH]c1CN1C[C@H]2CC[C@@H](C1)N(C(=O)CCNS(C)(=O)=O)C2`, -10.4%.
Turning to `Cc1ccoc1C1=NNC(=CN2CCCC(Cn3cncn3)C2)O1` (stereo unspecified), the cytotoxicity at 10 µM was -2.07%.

The values are drawn from ChEMBL document CHEMBL4513216, “Probing the Open Global Health Chemical Diversity Library for Multistage-Active Starting Points for Next-Generation Antimalarials” (ACS Infect Dis, 2020).
